Experimental data collected from several papers.
Protocols differ between the studies behind these lines. ≈ marks a conversion by molar mass, not a printed value.

COC(=O)c1cc(-c2cccc(NC(=O)Nc3cc(Cl)ccc3Cl)c2)on1
MIC (Klebsiella pneumoniae; microbial growth, broth dilution; BAA1705): > 64 mg/L

CCCCCCCCCCCCCCCc1cc(O)cc(O)c1
IC50 (Streptococcus pneumoniae; microbial growth): > 200 µM

Oc1cccc2cccnc12
IC50 (Klebsiella pneumoniae; microbial growth, broth dilution; ATCC700603): 49.5 mg/L

COC(=O)c1cc(-c2cccc(NC(=O)Nc3ccccc3F)c2)on1
MIC (Klebsiella pneumoniae; microbial growth, broth dilution; BAA1705): > 64 mg/L

NCCc1ccc(O)cc1
activity vs control (Cryptosporidium parvum; parasite growth, imaging; HCT-8; 1 mM, 24 h, intracellular): 94%

COC(=O)c1cc(-c2cccc(NC(=S)Nc3ccc(C#N)cc3)c2)on1
MIC (Klebsiella pneumoniae; microbial growth, broth dilution; BAA1705): > 64 mg/L

CCC(CCCCCCCCCCc1cc(O)cc(O)c1)C(C)C (stereo not drawn)
IC50 (Streptococcus pneumoniae; microbial growth): 30.2 µM

COC(=O)c1cc(-c2cccc(NC(=S)Nc3ccc(OC)cc3)c2)on1
MIC (Klebsiella pneumoniae; microbial growth, broth dilution; BAA1705): > 64 mg/L

CC(C)CCCCCCCCCCCCCCCc1cc(O)cc(O)c1
IC50 (Klebsiella pneumoniae; microbial growth; ATCC29665): > 200 µM

Cc1c(NN=C(C#N)C2=NC(=O)CS2)c(=O)n(-c2ccccc2)n1C
MBC (Klebsiella pneumoniae; microbial killing, broth dilution): 2 mg/L (≈ 5.64 µM)

CC(C)C(C)CCCCCCCCCCCc1cc(O)cc(O)c1 (stereo not drawn)
IC50 (Klebsiella pneumoniae; microbial growth; ATCC29665): > 200 µM

N#Cc1c[nH]c2ccccc12
EC90 (Cryptosporidium parvum; parasite growth; HCT-8; 24 h, intracellular): 386 µM
